Test results from PubChem BioAssay.
Activity calls are given as the source filed them.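 How the source made its calls, unless noted: active means viability loss from added drug above about 55%, and viability with drug at most 40%, in both replicates (limit read from the data, passing the limit was not always enough); inconclusive means both conditions met in only one replicate; inactive means neither replicate meets both conditions.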

Tests used:
[1] = HUVEC growth inhibition – cell-based, human, primary screen (AID 575;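 active means viability at or below 30% in both replicate assays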;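 further: 100% = median of untreated cell wells with 0.1% DMSO on each plate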); conditions: HUVEC proliferation, CellTiter-Glo luminescence, 72 h; at 10 µM; stronger effect = lower value
Summary of the method: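 Test system: HUVEC primary cells. Quantity: 1250 endothelial cells in each well. Dosing: single-point 10 µM, DMSO 0.1% final. Incubation: 72 h treatment at 37 °C. Measured by: CTG luminescence. Control set: DMSO cell controls and MePR drug controls. Plate: collagen-coated 384-well format.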

[2] = growth inhibitors of H69AR lung tumor, primary screen, human, duplicate replicates (AID 580;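 active means viability at or under a set limit in both replicates, limit being median viability minus 3 SD, cut at about 48% in these data, passing the limit was not always enough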;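 further: 100% = mean luminescence of untreated wells and 0% = no signal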); conditions: H69AR lung tumor cells viability, ATP luminescence, 72 h; at 10 µM; stronger effect = lower value
[3] = reversal of MRP1-mediated doxorubicin resistance, pilot screen, H69AR cells, doxorubicin co-treatment (AID 601); conditions: CellTiter-Glo, 72 h, at 10 µM; for differential viability (reversal): stronger effect = higher value
[4] = 384-well plate pilot, post-Golgi transport modulator project, inhibition of yeast transport mutant growth (AID 636; in the data active means inhibition above about 31%); conditions: absorbance 615 nm, about 18 h, stronger effect = higher value
[5] = growth suppression of yeast trafficking mutant, preliminary HTS, modulators of trafficking downstream of Golgi apparatus project, 1536-format plate, OD 615 nm (AID 637; in the data active means inhibition above about 30%); conditions: yeast transport mutant growth, absorbance 615 nm, 18 h; stronger effect = higher value
[6] = H69AR cells + 2 uM doxorubicin, measured here: viability with 2 uM doxorubicin, stronger effect = lower value
[7] = H69AR cells, compound alone cytotoxicity

SMILES	viability [1]	viability [2]	differential viability (reversal) ([3]; H69AR cells + 2 uM doxorubicin)	viability [3, 6] [%]	viability [3, 7] [%]	inhibition [4]	inhibition [5]
CC(C)NC(=O)c1ccccc1NC(=O)c1ccccc1N(C)S(C)(=O)=O	103% (inactive)	88.9% (inactive)	-4.12% (inactive)	93	88.9	-7.37% (inactive)	1.9% (inactive)
COc1ccc(NC(=O)N2CCC(O)(c3cccnc3)CC2)c(OC)c1	83.6% (inactive)	98.4% (inactive)	12.3% (inactive)	86.1	98.4	-1.43% (inactive)	-1.11% (inactive)
CC(C)(C)C1CCc2c(sc3c2C(=O)NC(c2ccco2)N3)C1 (centres undefined)	72.5% (inactive)	88.5% (inactive)	-10.4% (inactive)	98.9	88.5	1.97% (inactive)	-0.16% (inactive)
Cc1ccc(CCSCC(=O)O)cn1	109% (inactive)	101% (inactive)	2.9% (inactive)	98.3	101	-2.4% (inactive)	0.16% (inactive)
COc1ccc2c(c1)c1c(n2C(C)=O)C(OC(C)=O)=NCC1	92.4% (inactive)	87.4% (inactive)	-0.05% (inactive)	87.5	87.4	-5.39% (inactive)	5.71% (inactive)
O=C(O)CCc1ccc(-c2cccs2)n1NC(=O)c1ccco1	105% (inactive)	96.8% (inactive)	8.25% (inactive)	88.5	96.8	0.39% (inactive)	9.05% (inactive)
CCOc1ccccc1N(CC(=O)N1CCOCC1)S(=O)(=O)c1ccccc1	108% (inactive)	99% (inactive)	1.18% (inactive)	97.8	99	2.8% (inactive)	-4.76% (inactive)
COc1ccc(S(=O)(=O)Nc2ccc3c(c2)OCO3)cc1Cl	12.9% (active)	87.3% (inactive)	5.36% (inactive)	82	87.3	-6.67% (inactive)	12.1% (inactive)
Cc1ccc(S(=O)(=O)N2CCCC2C(=O)OCc2ccco2)cc1 (centres undefined)	96% (inactive)	77.2% (inactive)	0.425% (inactive)	76.8	77.2	-6.58% (inactive)	-7.62% (inactive)
CCC(C)(C)n1nnnc1C(c1ccccc1OC)N1CCSCC1 (centres undefined)	99.6% (inactive)	90% (inactive)	7.71% (inactive)	82.3	90	-0.78% (inactive)	-4.76% (inactive)
CCOc1cc(S(=O)(=O)NCc2ccc3c(c2)OCO3)ccc1F	95.4% (inactive)	97.9% (inactive)	4.41% (inactive)	93.5	97.9	-4.8% (inactive)	4.76% (inactive)
COc1ccc(Cl)cc1-c1n[nH]c(=S)o1	86.9% (inactive)	95.5% (inactive)	13.7% (inactive)	81.8	95.5	-6.4% (inactive)	-1.27% (inactive)
CCc1nnc(NC(=O)CSc2nnc(Cc3ccccc3)n2-c2ccc(OC)cc2)s1	92.9% (inactive)	84.6% (inactive)	-6.38% (inactive)	90.9	84.6	-5.79% (inactive)	-0.63% (inactive)
c1ccc(OCc2nc3ccccc3[nH]2)cc1	85.4% (inactive)	92.2% (inactive)	1.59% (inactive)	90.6	92.2	-3.6% (inactive)	-4.13% (inactive)
CCOc1ccccc1N1CCN(S(=O)(=O)c2cccc3nsnc23)CC1	84.1% (inactive)	86.1% (inactive)	4.72% (inactive)	81.4	86.1	0.26% (inactive)	10.9% (inactive)
Cc1nc(SCC(=O)NCc2ccco2)c2c(C)c(C)sc2n1	81.7% (inactive)	86.6% (inactive)	15.1% (inactive)	71.4	86.6	-2.86% (inactive)	-0.79% (inactive)
COc1ccccc1NC(=O)N1c2ccc(F)cc2CCC1C (centres undefined)	83.3% (inactive)	99% (inactive)	15% (inactive)	84	99	-2.47% (inactive)	3.02% (inactive)
Cc1cc(NC(=O)C2CCCC2)nc2c1c(=O)oc1ccccc12	60.3% (inactive)	62.8% (inactive)	-24.9% (inactive)	87.8	62.8	-5.45% (inactive)	3.49% (inactive)
CCOC(=O)N1CCC(N(C(=O)Nc2ccc(Cl)c(Cl)c2)C(C)CC)CC1 (centres undefined)	79.3% (inactive)	97.7% (inactive)	4.27% (inactive)	93.4	97.7	-2.63% (inactive)	0.79% (inactive)

SMILES	viability [1]	viability [2]	differential viability (reversal) ([3]; H69AR cells + 2 uM doxorubicin)	viability [3, 6] [%]	viability [3, 7] [%]	inhibition [4]	inhibition [5]
COCC(=O)NC(c1ccccc1)c1ccccc1	86.1% (inactive)	89.5% (inactive)	12.2% (inactive)	77.3	89.5	-5.84% (inactive)	3.81% (inactive)
Nc1nnc(SCC(=O)N2CCN(c3ccccc3)CC2)n1-c1ccccc1	80.6% (inactive)	90% (inactive)	7.97% (inactive)	82.1	90	-0.78% (inactive)	2.06% (inactive)
Cn1c(=O)c2c(nc(-n3ccnc3)n2C)n(C)c1=O	105% (inactive)	101% (inactive)	8.81% (inactive)	92.7	101	-4.13% (inactive)	1.59% (inactive)
O=C(CCN1CCN(CCO)CC1)Nc1ccc(OCc2ccccc2)cc1	76.5% (inactive)	88.9% (inactive)	6.03% (inactive)	82.9	88.9	-2.6% (inactive)	-6.67% (inactive)
CCCC(=O)Nc1ccc(NC(=O)c2cccs2)cn1	95.9% (inactive)	87.8% (inactive)	5.45% (inactive)	82.3	87.8	-2.99% (inactive)	-2.86% (inactive)
Nc1cc(C(=O)O)ccc1Nc1ccccc1	86.8% (inactive)	111% (inactive)	11.5% (inactive)	99.8	111	-5.06% (inactive)	2.38% (inactive)
Cc1ccc(-c2nnn(CC(=O)N(CC(=O)NCC3CCCO3)c3ccccc3)n2)o1 (centres undefined)	88.7% (inactive)	90.9% (inactive)	2.55% (inactive)	88.4	90.9	-5.97% (inactive)	-1.11% (inactive)
CC(Sc1nnc(-c2cc3ccccc3o2)n1-c1ccccc1)C(=O)O (centres undefined)	90.9% (inactive)	95.1% (inactive)	1.61% (inactive)	93.5	95.1	-5.84% (inactive)	2.38% (inactive)
CC1(C)NC(=O)N(CCCOc2ccc(Br)cc2Cl)C1=O	86% (inactive)	89.7% (inactive)	15.5% (inactive)	74.3	89.7	-3.82% (inactive)	4.29% (inactive)
COC(=O)C1=C(CSCc2ccco2)NC(=O)NC1c1cc(C)ccc1C (centres undefined)	98.4% (inactive)	82.5% (inactive)	-9.46% (inactive)	92	82.5	-1.47% (inactive)	-1.43% (inactive)
CC12C(=O)N(CCC(=O)O)C(=O)C1C1C=CC2C1 (centres undefined)	107% (inactive)	89.6% (inactive)	-1.44% (inactive)	91	89.6	-2.37% (inactive)	2.86% (inactive)
CCc1ccc2[nH]c(=O)c(C(c3nnnn3CC3CCCO3)N3CCCc4ccccc43)cc2c1 (centres undefined)	88.5% (inactive)	91.8% (inactive)	-6.4% (inactive)	98.2	91.8	-7.2% (inactive)	-1.9% (inactive)
c1ccc(Cn2nnnc2C(c2ccccn2)N2CCOCC2)cc1 (centres undefined)	107% (inactive)	94.3% (inactive)	-2.14% (inactive)	96.5	94.3	-3.25% (inactive)	-6.51% (inactive)
N#Cc1cnc(SCC(=O)c2ccccc2)nc1N	95.5% (inactive)	93.1% (inactive)	16.2% (inactive)	76.9	93.1	-6.93% (inactive)	7.3% (inactive)
CCCCC(CC)Cn1c2nc3ccccc3nc2c2c(=N)oc(C)nc21 (centres undefined)	3.36% (active)	1.91% (active)	-0.33% (inactive)	2.24	1.91	-2.63% (inactive)	1.59% (inactive)
CC(C)(C)NC(=O)CN(C(=O)CS(=O)CC(=O)Nc1ccc(F)cc1)c1ccc(Cl)cc1 (centres undefined)	95.2% (inactive)	98.9% (inactive)	10.3% (inactive)	88.6	98.9	-4.53% (inactive)	21.9% (inactive)
Nc1nnc(-c2cc3ccccc3oc2=O)s1	91.8% (inactive)	91.7% (inactive)	0.3% (inactive)	91.4	91.7	-0.66% (inactive)	2.38% (inactive)
O=C(Cc1ccc(S(=O)(=O)N2CCCC2)s1)Nc1nc2c(s1)CCCC2	66.3% (inactive)	95.7% (inactive)	1% (inactive)	94.7	95.7	-1.17% (inactive)	-6.83% (inactive)
